Test results taken from ChEMBL document CHEMBL1132711 (J Med Chem, 1999).
pEC50, pIC50, pKi: −log10 of the molar value.

How the values were obtained:
[1] = biological target: T1, Progesterone receptor (Homo sapiens) (UniProt P06401); test: (§1) Agonistic activity by cotransfection assay against human Progesterone receptor in T47D cells; assay type: functional, cell-based
T1 sequence (whole entry): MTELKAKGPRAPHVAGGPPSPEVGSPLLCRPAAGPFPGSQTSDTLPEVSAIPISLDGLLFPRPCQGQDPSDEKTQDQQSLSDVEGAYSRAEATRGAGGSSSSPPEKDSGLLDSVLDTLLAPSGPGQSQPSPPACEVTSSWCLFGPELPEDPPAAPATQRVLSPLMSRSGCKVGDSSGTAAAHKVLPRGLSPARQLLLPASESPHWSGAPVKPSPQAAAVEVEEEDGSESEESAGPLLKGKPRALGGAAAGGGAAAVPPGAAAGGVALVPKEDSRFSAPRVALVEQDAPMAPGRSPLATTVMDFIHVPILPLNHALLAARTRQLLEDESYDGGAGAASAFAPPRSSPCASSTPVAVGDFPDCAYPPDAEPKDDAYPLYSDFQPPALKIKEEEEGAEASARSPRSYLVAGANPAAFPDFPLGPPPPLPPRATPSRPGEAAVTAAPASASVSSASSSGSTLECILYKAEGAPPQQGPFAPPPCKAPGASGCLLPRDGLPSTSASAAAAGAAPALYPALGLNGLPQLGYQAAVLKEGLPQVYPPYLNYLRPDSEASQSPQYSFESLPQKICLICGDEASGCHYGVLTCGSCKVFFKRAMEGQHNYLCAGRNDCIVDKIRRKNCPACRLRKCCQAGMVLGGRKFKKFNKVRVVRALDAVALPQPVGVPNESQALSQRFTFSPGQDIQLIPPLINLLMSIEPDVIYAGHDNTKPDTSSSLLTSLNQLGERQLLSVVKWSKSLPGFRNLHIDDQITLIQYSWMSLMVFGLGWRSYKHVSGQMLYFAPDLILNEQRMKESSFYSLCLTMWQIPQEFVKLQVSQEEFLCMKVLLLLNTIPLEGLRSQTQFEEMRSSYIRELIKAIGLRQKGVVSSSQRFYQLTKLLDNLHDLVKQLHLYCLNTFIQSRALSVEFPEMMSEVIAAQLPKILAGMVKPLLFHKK
How it was run: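 T47D human breast cancer cells (high endogenous hPR) incubated with test compound in 96-well format; alkaline phosphatase expression measured by absorbance. […] EC50 from full dose–response curves; mean of at least three separate experiments in triplicate, or single experiment where no error given.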

Glucocorticoid receptor = biological target: T2, Glucocorticoid receptor (Homo sapiens, UniProt P04150)
T2 sequence (P04150 whole entry): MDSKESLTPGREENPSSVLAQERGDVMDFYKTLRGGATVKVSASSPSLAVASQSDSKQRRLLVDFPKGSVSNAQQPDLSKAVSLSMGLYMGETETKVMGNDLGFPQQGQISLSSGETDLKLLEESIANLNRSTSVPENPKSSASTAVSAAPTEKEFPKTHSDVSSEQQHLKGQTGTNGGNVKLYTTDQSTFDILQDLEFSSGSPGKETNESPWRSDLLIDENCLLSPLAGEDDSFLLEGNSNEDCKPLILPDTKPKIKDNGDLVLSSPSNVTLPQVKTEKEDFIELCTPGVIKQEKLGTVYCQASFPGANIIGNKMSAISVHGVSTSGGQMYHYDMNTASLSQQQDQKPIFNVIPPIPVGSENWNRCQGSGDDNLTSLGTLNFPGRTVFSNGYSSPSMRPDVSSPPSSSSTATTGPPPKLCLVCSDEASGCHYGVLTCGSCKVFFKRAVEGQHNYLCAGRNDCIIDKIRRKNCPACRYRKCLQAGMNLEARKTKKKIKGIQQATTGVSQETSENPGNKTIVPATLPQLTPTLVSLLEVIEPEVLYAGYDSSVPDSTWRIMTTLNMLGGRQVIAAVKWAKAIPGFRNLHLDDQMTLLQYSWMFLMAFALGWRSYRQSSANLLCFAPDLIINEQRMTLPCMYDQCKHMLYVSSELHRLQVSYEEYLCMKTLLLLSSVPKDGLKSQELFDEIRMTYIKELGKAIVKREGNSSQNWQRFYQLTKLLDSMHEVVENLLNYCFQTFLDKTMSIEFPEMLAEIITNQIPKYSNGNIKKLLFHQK

Androgen receptor = biological target: T3, Androgen receptor (Homo sapiens, UniProt P10275)
T3 sequence (P10275 whole entry): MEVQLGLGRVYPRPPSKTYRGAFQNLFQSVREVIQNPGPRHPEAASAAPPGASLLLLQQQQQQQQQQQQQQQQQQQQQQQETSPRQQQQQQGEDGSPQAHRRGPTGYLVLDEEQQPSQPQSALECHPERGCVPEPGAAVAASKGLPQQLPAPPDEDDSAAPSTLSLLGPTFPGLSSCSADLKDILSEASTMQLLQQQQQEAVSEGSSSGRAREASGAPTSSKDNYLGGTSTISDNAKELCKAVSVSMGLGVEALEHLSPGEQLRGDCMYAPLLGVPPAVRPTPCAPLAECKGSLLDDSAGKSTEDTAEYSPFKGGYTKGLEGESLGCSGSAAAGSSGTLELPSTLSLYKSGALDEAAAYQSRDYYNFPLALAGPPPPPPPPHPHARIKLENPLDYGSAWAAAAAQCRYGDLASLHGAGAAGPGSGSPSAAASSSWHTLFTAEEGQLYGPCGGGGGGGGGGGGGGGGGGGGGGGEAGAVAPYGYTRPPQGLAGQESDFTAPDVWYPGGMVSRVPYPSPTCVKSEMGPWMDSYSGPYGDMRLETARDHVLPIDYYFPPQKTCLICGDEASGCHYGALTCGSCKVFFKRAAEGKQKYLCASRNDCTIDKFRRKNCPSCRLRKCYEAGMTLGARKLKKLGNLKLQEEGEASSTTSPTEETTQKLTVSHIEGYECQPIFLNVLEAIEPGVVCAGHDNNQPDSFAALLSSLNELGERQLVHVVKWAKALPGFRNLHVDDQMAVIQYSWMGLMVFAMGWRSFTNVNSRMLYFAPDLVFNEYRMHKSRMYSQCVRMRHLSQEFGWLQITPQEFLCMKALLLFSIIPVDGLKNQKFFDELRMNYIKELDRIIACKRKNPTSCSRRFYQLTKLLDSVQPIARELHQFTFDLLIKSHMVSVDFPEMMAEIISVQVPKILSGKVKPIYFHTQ

[2] = biological target: T1, Progesterone receptor (Homo sapiens); test: (§2) Compound was tested for agonistic activity by cotransfection assay against human Progesterone receptor in CV-1 cells; assay type: functional, cell-based
Progesterone receptor [3] = biological target: T4, Progesterone receptor (Homo sapiens, UniProt P06401); test: as §2; assay type: functional, cell-based
T4 sequence (P06401 whole entry): T1 sequence (whole entry)

Progesterone receptor [4] = biological target: T4, Progesterone receptor; test: Compound was evaluated for its binding affinity against baculovirus expressed Progesterone receptor
Progesterone receptor [5] = biological target: T4, Progesterone receptor; test: as §1; assay type: functional, cell-based
Progesterone receptor [6] = biological target: T4, Progesterone receptor; test: Agonistic effect on transcriptional activity in T47D cells expressing human Progesterone receptor; assay type: functional, cell-based
How it was run: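 T47D human breast cancer cells, which express high levels of hPR, incubated with test compound. Readout is absorbance from induced alkaline phosphatase expression. […] Values are the mean of at least three separate experiments in triplicate; values without SEM are from a single experiment.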

[7] = biological target: T1, Progesterone receptor (Homo sapiens); test: (§3) Antagonistic activity by cotransfection assay against human Progesterone receptor in CV-1 cells; assay type: functional, cell-based
Progesterone receptor [8] = biological target: T4, Progesterone receptor; test: as §3; assay type: functional, cell-based

SMILES | Efficacy [1] | pKi (Glucocorticoid receptor) | pKi (Androgen receptor) | Efficacy [2] | pEC50 (Progesterone receptor [3]) | pKi (Progesterone receptor [4]) | pEC50 (Progesterone receptor [5]) | pEC50 (Progesterone receptor [6]) | Efficacy [7] | pIC50 (Progesterone receptor [8])
C[C@H]1C(=O)C(C)(C)Nc2ccc3c(c21)[C@H](c1ccc(Cl)cc1)Oc1ccccc1-3 | 107% | 6.04 | 6.16 | 102% |  |  |  |  |  | 
C[C@@H]1C(=O)C(C)(C)Nc2ccc3c(c21)[C@H](c1ccccc1)Oc1ccccc1-3 | 92% | 6.60 | 6.14 | 92% | 8.00 | 8.18 | 7.63 |  |  | 
CC1=CC(C)(C)Nc2ccc3c(c21)C(c1ccc(Cl)cc1)Oc1ccccc1-3 (centres undefined) | 48% |  |  |  |  |  |  | 7.49 |  | 
C[C@H]1c2c(ccc3c2[C@H](c2ccc(Cl)cc2)Oc2ccccc2-3)NC(C)(C)[C@@H]1O |  |  |  |  |  | < 6.30 |  |  | 91% | 6.34
C[C@H]1C(=O)C(C)(C)Nc2ccc3c(c21)[C@H](c1ccccc1)Oc1ccccc1-3 | 102% | 6.04 | 5.97 | 103% | 8.05 | 7.54 | 7.46 |  |  | 
CC1(C)C=Cc2c(ccc3c2C(c2ccc(Cl)cc2)Oc2ccccc2-3)N1 (centres undefined) |  |  |  | 28% | 5.89 | 7.98 |  |  | 50% | 6.85
CC1CC(C)(C)Nc2ccc3c(c21)/C(=C/c1cccc(F)c1)Oc1ccccc1-3 (centres undefined) |  |  |  | 114% | 7.33 | 8.20 |  |  |  | 
C[C@@H]1C(=O)C(C)(C)Nc2ccc3c(c21)[C@H](c1cccc(F)c1)Oc1ccccc1-3 | 96% | 6.71 | 6.21 | 106% | 8.20 | 8.59 | 7.83 |  |  | 
C[C@@H]1CC(C)(C)Nc2ccc3c(c21)[C@H](c1ccc(Cl)cc1)Oc1ccccc1-3 |  |  |  | 58% | 7.32 | 7.04 |  |  | 56% | 5.51
C[C@H]1C(=O)C(C)(C)Nc2ccc3c(c21)[C@H](c1cccc(C(F)(F)F)c1)Oc1ccccc1-3 | 103% | 6.60 | 6.09 | 66% | 7.80 | 6.91 | 7.20 |  |  | 
C[C@@H]1C(=O)C(C)(C)Nc2ccc3c(c21)[C@H](c1cccc(C(F)(F)F)c1)Oc1ccccc1-3 | 85% | 6.59 | 5.96 | 93% | 7.85 | 7.78 | 7.43 |  |  | 
C[C@@H]1C(=O)C(C)(C)Nc2ccc3c(c21)[C@H](c1ccc(Cl)cc1)Oc1ccccc1-3 | 97% | 6.48 | 5.93 | 122% |  |  |  |  |  | 
CC1=CC(C)(C)Nc2ccc3c(c21)C(C)Oc1ccc(Cl)cc1-3 (centres undefined) | 42% |  |  |  |  |  |  |  |  | 
CC1=CC(C)(C)Nc2ccc3c(c21)C(c1cccc(Cl)c1)Oc1ccc(F)cc1-3 (centres undefined) | 47% |  |  |  |  |  | 7.57 |  |  | 
C[C@@H]1c2c(ccc3c2[C@H](c2ccc(Cl)cc2)Oc2ccccc2-3)NC(C)(C)[C@H]1O |  |  |  |  |  | < 6.30 |  |  | 69% | 5.49
C=C1CC(C)(C)Nc2ccc3c(c21)C(c1ccc(Cl)cc1)Oc1ccccc1-3 (centres undefined) |  |  |  | 30% | 6.91 |  |  |  | 81% | 5.76
C[C@H]1C(=O)C(C)(C)Nc2ccc3c(c21)[C@H](c1cccc(F)c1)Oc1ccccc1-3 | 107% | 6.06 | 6.30 | 114% | 8.06 | 7.55 | 7.59 |  |  | 
CC1C(=O)C(C)(C)Nc2ccc3c(c21)/C(=C/c1cccc(F)c1)Oc1ccccc1-3 (centres undefined) | 83% | 5.33 | 6.25 | 155% | 8.06 | 8.46 | 7.60 |  |  | 
CC(=O)O[C@]1(C(C)=O)CC[C@H]2[C@@H]3C[C@H](C)C4=CC(=O)CC[C@]4(C)[C@H]3CC[C@@]21C | 90% |  |  |  |  |  |  |  |  | 
CC1(C)Nc2ccc3c(c2C(C)(C)C1=O)C(c1ccc(Cl)cc1)Oc1ccccc1-3 (centres undefined) |  |  |  | 36% | 8.01 | 8.28 |  |  |  | 
C[C@H]1CC(C)(C)Nc2ccc3c(c21)[C@H](c1ccc(Cl)cc1)Oc1ccccc1-3 |  |  |  | 39% | 7.41 | 8.00 |  |  |  | 
CC1(C)CC(=O)c2c(ccc3c2C(c2ccc(Cl)cc2)Oc2ccccc2-3)N1 (centres undefined) |  |  |  |  |  | 7.61 |  |  | 84% | 6.42
CC1=CC(C)(C)Nc2ccc3c(c21)/C(=C/c1cccc(F)c1)Oc1ccccc1-3 | 55% |  |  |  |  |  | 7.29 |  |  | 
CC1C(=O)C(C)(C)Nc2ccc3c(c21)/C(=C/c1ccccc1)Oc1ccccc1-3 (centres undefined) | 93% | 6.17 | 5.92 | 133% | 7.77 | 8.31 | 7.74 |  |  | 
